Rows were chosen to be rich in hits. Some 3.9% of all compounds tested hit in one or more screens of this group.
ANO1 activ: TMEM16A chloride channel activators or potentiators, primary screen, cell-based, HTS; Anoctamin-1 (Mus musculus), Q8BHY3; HEK293 TMEM16A/YFP-H148Q/I152L, iodide quench fluorescence; stronger effect = lower value; B-score at 10 µM; AID 623877, 2012; 340,000 compounds, 0.3% hits;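 active = fluorescence-ratio B-score plate-corrected deviation score at least 3 library SD below zero, with starting fluorescence score within 5 deviations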;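 note: channel opened by trigger with iodide after compound preincubation; score built on the fluorescence ratio of max minus min over baseline; more negative score means more quench and so TMEM16A activation or potentiation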
TAAR1 antag: human TAAR1 antagonists, primary screen, Fluo-8 calcium fluorescence, CHO RD-HGA16 cells | Trace amine-associated receptor 1 (Homo sapiens), Q96RJ0 | antagonist | inhibition, % at 3 µM | 360,000 compounds, 1.5% hits | AID 624466, 2012;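 active = inhibition above a per-plate cutoff, the mean inhibition of test compounds on that plate plus 3 SD, cut at about 49% in these data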;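 note: 0% = DMSO plus EC80 beta-PEA response and 100% = DMSO alone without agonist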
Target sequence (Q96RJ0 whole entry, looked up): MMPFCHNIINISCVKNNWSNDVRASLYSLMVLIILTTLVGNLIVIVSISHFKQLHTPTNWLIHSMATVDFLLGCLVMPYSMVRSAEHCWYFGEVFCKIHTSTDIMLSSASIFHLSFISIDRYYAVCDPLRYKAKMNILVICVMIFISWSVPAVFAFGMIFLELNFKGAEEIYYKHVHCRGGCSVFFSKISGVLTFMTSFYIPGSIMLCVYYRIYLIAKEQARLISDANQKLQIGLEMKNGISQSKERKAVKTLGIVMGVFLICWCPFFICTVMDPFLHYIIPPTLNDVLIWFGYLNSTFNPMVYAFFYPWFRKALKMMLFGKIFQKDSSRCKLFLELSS
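Material: RD-HGA16 CHO cells with stable hTAAR1 and Gα16; Dosing: single nominal final test compound concentration of 3 µM; Schedule: seeding 17-24 h prior, 75-min 37 °C, 30-min RT dye loading; Detection: kinetic Fluo-8 calcium fluorescence measurement; Measure: % inhibition from peak post-agonist over basal fluorescence ratio; Benchmarks: vehicle and agonist controls.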
TAAR1 agonist: human TAAR1 agonists, primary screen, Fluo-8 calcium fluorescence, CHO RD-HGA16 cells | vehicle wells 0%, saturating PEA agonist 100% | activation, % at 3 µM | 360,000 compounds, 0.99% hits | AID 624467, 2012;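 active = activation above the mean activation of all test compounds in the run plus 3 SD, cut at about 38% in these data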
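Assay system – CHO-derived RD-HGA16 cells with stable Gα16 and human TAAR1 · Compound dosing – one-point dosing at 3 µM (nominal) · Incubation – 17-24 h seeding, 75 min 37 °C dye, 30 min RT · Measured by – kinetic Fluo-8 calcium fluorescence · Control set – DMSO vehicle as 0%, PEA at EC100 as 100% · Repeats – single well for each compound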
CRFBP-R2 agonist: agonists of CRF-BP/CRF-R2 complex, primary screen, cell-based, HEK293, calcium dye fluorescence, uHTS; CRF-binding protein / CRF receptor 2 complex (human); calcium dye fluorescence (FLIPR); percent of saturating CRF peptide response; activation, % at 13.2 µM; 350,000 compounds, 0.46% hits; AID 588473, 2011;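 active = activation of at least 50%, plus an integration ratio under a set limit after plate pattern correction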;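 note: plate controls were neutral control wells without compound for no effect and CRF at EC100 for full effect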
TMEM16A inh: TMEM16A chloride channel inhibitors, primary screen, cell-based, HTS. Anoctamin-1 (Mus musculus), Q8BHY3. HEK293 TMEM16A/YFP iodide influx fluorescence, ionomycin. normalized B-score (activity score, 25-100; higher = stronger inhibition) at 10 µM. 310,000 compounds, 1.2% hits. AID 588511, 2011;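 active = ratio plate-corrected score three or more library SD toward inhibition, starting fluorescence score within five deviations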;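 note: score derived from kinetic fluorescence span divided by baseline fluorescence per well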
CRFBP-R2 block: antagonists of CRF-BP/CRF-R2 complex, primary screen, cell-based, HEK293, calcium dye fluorescence, uHTS; CRF-induced calcium fluorescence; inhibition, % at 11.8 µM; 350,000 compounds, 0.59% hits; AID 588475, 2011;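 active = inhibition of the ligand-induced calcium signal above about 50% at the single tested concentration, limit read from the data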
TAAR1 ag conf: human TAAR1 agonists, retest of hits, confirmation, Fluo-8 calcium fluorescence, CHO RD-HGA16 cells; shares compounds with TAAR1 agonist; scaled: DMSO 0%, maximal phenethylamine 100%; activation, % at 3 µM; 2,400 compounds, 82% hits;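 active = activation above a cutoff set at the run's mean compound activation plus 3 SD, cut at about 39% in these data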
Ga16 ag counter: nonselective calcium mobilization agonists, CHO-Ga16 cells, counter-screen for hTAAR1 agonist project, cell-based, fluorescence, CHO-Ga16 parental line; shares compounds with TAAR1 agonist; Fluo-8 calcium fluorescence; normalized to maximal ATP response, DMSO zero; activation, % at 3 µM; 2,400 compounds, 50% hits; AID 651787, 2012;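 active = activation above the run cutoff, the mean activation over all tested wells plus 3 SD, cut at about 12% in these data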;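 note: 0% = DMSO wells and 100% = maximal ATP response on the peak over basal ratio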
TAAR1 desens: TAAR1 desensitization by agonist hits, confirmation, counter-screen for TAAR1 agonist project, cell-based, fluorescence, tachyphylaxis; 2,400 compounds, 46% hits; CHO RD-HGA16 hTAAR1, Fluo-8 calcium, beta-PEA response inhibition; shares compounds with TAAR1 agonist; inhibition, % at 3 µM;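 active = inhibition above the run cutoff, the mean inhibition of all test compounds plus 3 SD, cut at about 49% in these data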;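 note: beta-PEA stimulus applied at its EC80; loss of beta-PEA calcium signal after compound pretreatment read as receptor desensitization; 0% = DMSO with beta-PEA at EC80 and 100% = DMSO alone without agonist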
Ga16 nonsel ant: inhibition of ATP-evoked calcium response in CHO-Ga16 cells, counter-screen for TAAR1 agonist project, cell-based, fluorescence. shares compounds with TAAR1 agonist. inhibition, % at 3 µM. 2,400 compounds, 39% hits. CHO-Ga16 ATP-induced calcium, Fluo-8 fluorescence;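 active = inhibition above the plate's mean compound inhibition plus 3 SD, computed per plate, cut at about 22% in these data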;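 note: 0% = EC80 ATP with DMSO and 100% = DMSO wells without ATP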
Numbers without * were called inactive.

What do the screens show for `O=C1NC(CCc2ccccc2)C(=O)N1CCOc1cccc(Br)c1` (stereo unspecified)?
ANO1 activ: inactive; TAAR1 antag: -14; TAAR1 agonist: 59*; CRFBP-R2 agonist: 0; TMEM16A inh: inactive; CRFBP-R2 block: -2; TAAR1 ag conf: 8; Ga16 ag counter: 3; TAAR1 desens: 2; Ga16 nonsel ant: 17

Results for COc1cc(/C=N/NC(=O)c2ccncc2)ccc1OC(C)=O ?
ANO1 activ: inactive; TAAR1 antag: -12; TAAR1 agonist: 1; CRFBP-R2 agonist: -1; TMEM16A inh: inactive; CRFBP-R2 block: 2

Results for OC(CNCCc1ccc(Cl)cc1)COCc1ccco1 (stereo unspecified) ?
ANO1 activ: inactive; TAAR1 antag: 2; TAAR1 agonist: 56*; CRFBP-R2 agonist: -2; TMEM16A inh: inactive; CRFBP-R2 block: 3; TAAR1 ag conf: 67*; Ga16 ag counter: 1; TAAR1 desens: 26; Ga16 nonsel ant: 6

What do the screens show for `Fc1ccccc1CNc1ncnc2sccc12`?
ANO1 activ: inactive; TAAR1 antag: 16; TAAR1 agonist: 3; CRFBP-R2 agonist: 0; TMEM16A inh: inactive; CRFBP-R2 block: -8

What do the screens show for `COc1cc(C(c2nnnn2C2CCCC2)N2CCN(C(=O)c3ccco3)CC2)cc(OC)c1OC` (stereo unspecified)?
ANO1 activ: inactive; TAAR1 antag: -1; TAAR1 agonist: -2; CRFBP-R2 agonist: 0; TMEM16A inh: inactive; CRFBP-R2 block: 0

How did Cc1ccc(N(C)c2nc(N)nc(N)c2N=O)cc1 do in these assays?
TAAR1 antag: 24; TAAR1 agonist: 59*; TAAR1 ag conf: 53*; Ga16 ag counter: 65*; TAAR1 desens: 35; Ga16 nonsel ant: 37*

How did CC1=CCC(C(=O)O)C(C(=O)O)C1 (stereo unspecified) do in these assays?
ANO1 activ: inactive; TAAR1 antag: 2; TAAR1 agonist: 1; CRFBP-R2 agonist: -3; TMEM16A inh: inactive; CRFBP-R2 block: 5

Results for Cc1ccc(N/C(N)=N/c2nc3c(c(=O)[nH]2)CCCC3)c(C)c1 ?
ANO1 activ: inactive; TAAR1 antag: 4; TAAR1 agonist: 3; CRFBP-R2 agonist: -1; TMEM16A inh: inactive; CRFBP-R2 block: -10

What do the screens show for `O=[N+]([O-])c1ccc(N/N=C/c2cccc(O)c2)cc1`?
ANO1 activ: inactive; TAAR1 antag: 46; TAAR1 agonist: 59*; CRFBP-R2 agonist: 2; TMEM16A inh: inactive; CRFBP-R2 block: -5; TAAR1 ag conf: 43*; Ga16 ag counter: 7; TAAR1 desens: 25; Ga16 nonsel ant: 16

Compound activity deposited in PubChem by several laboratories.
